# Assay results as given in ChEMBL document CHEMBL6083224, “A novel aurone RNA CAG binder inhibits the huntingtin RNA-protein interaction” (RSC Med Chem, 2024).
# The source made the active and inactive calls. No cut-off for these calls is given here.
# Legend:
# Assay type in all cases: nucleic-acid assay
# [1] = test system: Rev responsive element (RRE) RNA; test: Binding affinity to HIV-1 RRE-IIB (5-GGUCUGGGCGCAGCGCAAGCUGACGGUACAGGCC-3) RNA assessed as change in fluorescence intensity; details: Human immunodeficiency virus 1
# TAR RNA = test: Binding affinity to HIV-1 TAR (5-GGCAGAUCUGAGCCUGGGAGCUCUCUGCC-3) RNA assessed as change in fluorescence intensity; details: Human immunodeficiency virus 1
# r(CUG) repeat expansion = test: Binding affinity to CUG (5-GGUCGCUGCUGCACGAAAGUGCUGCUGCGACC-3) RNA (unknown origin) assessed as change in fluorescence intensity
# CAG repeat expansion [2] = test: Binding affinity to HTT exon 1 (CAG)51 repeat RNA (unknown origin) assessed as reduction in human MID1 binding to HTT exon 1 (CAG)51 repeat RNA at 100 uM by Western blot analysis
# Outline: (§1)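 Biotinylated RNA was folded in 10 mM Tris pH 7, 100 mM KCl, 10 mM MgCl₂ (72 °C for 10 min, then cooled to room temperature). 80 pmol of RNA was loaded onto streptavidin-agarose beads in buffer D for 30 min at room temperature. HEK293T protein extract was bound overnight at 4 °C. After washes, bound proteins were eluted at 95 °C for 10 min, and MID1 was detected by anti-MID1 western blot.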
# CAG repeat expansion [3] = test: Binding affinity to CAG (5-GCAGCAGCUUCGGCAGCAGC-3) repeat RNA (unknown origin) by spectrophotometric analysis
# Outline: (§2)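 The compound was titrated with RNA, and electronic absorption spectra were recorded on a two-beam UV-vis spectrophotometer. Binding constants were calculated from the spectrophotometric titration data.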
# CAG repeat expansion [4] = test: Binding affinity to CAG (5-GCAGCAGCUUCGGCAGCAGC-3) repeat RNA (unknown origin) assessed as binding constant; outline: as §2
# CAG repeat expansion [5] = test: Binding affinity to HTT exon 1 (CAG)51 repeat RNA (unknown origin) assessed as reduction in human MID1 binding to HTT exon 1 (CAG)51 repeat RNA by Western blot analysis; details: dose 1-100 µM; outline: as §1
# CAG repeat expansion [6] = test: Binding affinity to CAG (5-GCAGCAGCUUCGGCAGCAGC-3) repeat RNA (unknown origin) assessed as hypochromic red shift by spectrophotometric analysis; outline: as §2
Activity [1],Activity (TAR RNA),Activity (r(CUG) repeat expansion),Activity (CAG repeat expansion [2]),Activity (CAG repeat expansion [3]),K (CAG repeat expansion [4]),Activity (CAG repeat expansion [5]),Activity (CAG repeat expansion [6]),Compound
Active,Active,inactive,inactive,inactive,,,,O=C1/C(=C/c2c3ccccc3cc3ccccc23)Oc2ccccc21
No effect,No effect,No effect,Active,,1.4 10^5/M,Dose-dependent-effect,Active,CN(C)CCOc1ccc(/C=C2\Oc3cc(OCCN(C)C)ccc3C2=O)cc1
